Assays:
Assay type in all cases: functional
CCRF-CEM = assay: Growth inhibition of human CCRF-CEM cells after 48 hrs by SRB assay; conditions: for TGI: read-out: pTGI (converted)
Procedure, shortened: (§1)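 NCI 60-cell-line screen. Cells grown in RPMI1640 with 5% fetal calf serum and 2 mM L-glutamine, with inoculum density set by cell line. Preincubated 24 h, then given compound in DMSO at 10^-4 to 10^-8 M (five 10-fold steps) for 48 h continuous exposure. Growth measured by SRB protein assay. GI50, TGI and LC50 reported as –log molar.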

HL-60(TB) = assay: Growth inhibition of human HL-60(TB) cells after 48 hrs by SRB assay; conditions: HL-60, 48 h; for TGI: read-out: pTGI (converted)
Procedure, shortened: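 NCI 60-cell-line screen: cells grown in RPMI1640 with 5% fetal calf serum and 2 mM L-glutamine, preincubated 24 h, then exposed to compound in DMSO at five concentrations (10^-4 to 10^-8 M) for 48 h continuous exposure. Growth estimated by sulforhodamine B protein assay; reported as pGI50 (-log molar concentration inhibiting net cell growth by 50%).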

MOLT-4 = assay: Growth inhibition of human MOLT4 cells after 48 hrs by SRB assay; conditions: MOLT-4, 48 h; for TGI: read-out: pTGI (converted); procedure, shortened: as §1
[1] = Growth inhibition of human […] cells after 48 hrs by SRB assay; conditions: for TGI: read-out: pTGI (converted); procedure, shortened: as §1
SR = assay: Growth inhibition of human SR cells after 48 hrs by SRB assay; conditions: for TGI: read-out: pTGI (converted); procedure, shortened: as §1
EKVX = assay: Growth inhibition of human EKVX cells after 48 hrs by SRB assay; conditions: for TGI: read-out: pTGI (converted); procedure, shortened: as §1
HOP-62 = assay: Growth inhibition of human HOP62 cells after 48 hrs by SRB assay; conditions: HOP-62, 48 h; for TGI: read-out: pTGI (converted); procedure, shortened: as §1
NCI-H322M = assay: Growth inhibition of human NCI-H322M cells after 48 hrs by SRB assay; conditions: for TGI: read-out: pTGI (converted); procedure, shortened: as §1
NCI-H460 = assay: Growth inhibition of human NCI-H460 cells after 48 hrs by SRB assay; conditions: NCI-H460, 48 h; for TGI: read-out: pTGI (converted); procedure, shortened: as §1
HCT-116 = assay: Growth inhibition of human HCT116 cells after 48 hrs by SRB assay; conditions: HCT-116, 48 h; for TGI: read-out: pTGI (converted); procedure, shortened: as §1
HCT-15 = assay: Growth inhibition of human HCT15 cells after 48 hrs by SRB assay; conditions: HCT-15, 48 h; for TGI: read-out: pTGI (converted); procedure, shortened: as §1
HT-29 = assay: Growth inhibition of human HT-29 cells after 48 hrs by SRB assay; conditions: HT-29, 48 h; for TGI: read-out: pTGI (converted); procedure, shortened: as §1
KM12 = assay: Growth inhibition of human KM12 cells after 48 hrs by SRB assay; conditions: KM12, 48 h; for TGI: read-out: pTGI (converted); procedure, shortened: as §1
SW-620 = assay: Growth inhibition of human SW620 cells after 48 hrs by SRB assay; conditions: SW-620, 48 h; for TGI: read-out: pTGI (converted); procedure, shortened: as §1
SF-268 = assay: Growth inhibition of human SF268 cells after 48 hrs by SRB assay; conditions: SF-268, 48 h; for TGI: read-out: pTGI (converted); procedure, shortened: as §1
SF-295 = assay: Growth inhibition of human SF295 cells after 48 hrs by SRB assay; conditions: SF-295, 48 h; for TGI: read-out: pTGI (converted); procedure, shortened: as §1
SNB-75 = assay: Growth inhibition of human SNB75 cells after 48 hrs by SRB assay; conditions: SNB-75, 48 h; procedure, shortened: as §1
Malme-3M = assay: Growth inhibition of human MALME-3M cells after 48 hrs by SRB assay; conditions: for TGI: read-out: pTGI (converted); procedure, shortened: as §1
M14 = assay: Growth inhibition of human M14 cells after 48 hrs by SRB assay; conditions: M14, 48 h; for TGI: read-out: pTGI (converted); procedure, shortened: as §1
MDA-MB-435 = assay: Growth inhibition of human MDA-MB-435 cells after 48 hrs by SRB assay; conditions: MDA-MB-435, 48 h; for TGI: read-out: pTGI (converted); procedure, shortened: as §1
SK-MEL-28 = assay: Growth inhibition of human SK-MEL-28 cells after 48 hrs by SRB assay; conditions: SK-MEL-28, 48 h; for TGI: read-out: pTGI (converted); procedure, shortened: as §1
IGROV-1 = assay: Growth inhibition of human IGROV1 cells after 48 hrs by SRB assay; conditions: IGROV-1, 48 h; for TGI: read-out: pTGI (converted); procedure, shortened: as §1
OVCAR-3 = assay: Growth inhibition of human OVCAR-3 cells after 48 hrs by SRB assay; conditions: OVCAR-3, 48 h; for TGI: read-out: pTGI (converted); procedure, shortened: as §1
OVCAR-4 = assay: Growth inhibition of human OVCAR4 cells after 48 hrs by SRB assay; conditions: OVCAR-4, 48 h; for TGI: read-out: pTGI (converted); procedure, shortened: as §1
OVCAR-8 = assay: Growth inhibition of human OVCAR8 cells after 48 hrs by SRB assay; conditions: OVCAR-8, 48 h; for TGI: read-out: pTGI (converted); procedure, shortened: as §1
NCI/ADR-RES = assay: Growth inhibition of human NCI/ADR-RES cells after 48 hrs by SRB assay; conditions: for TGI: read-out: pTGI (converted); procedure, shortened: as §1
786-0 = assay: Growth inhibition of human 786-0 cells after 48 hrs by SRB assay; conditions: 786-0, 48 h; for TGI: read-out: pTGI (converted); procedure, shortened: as §1
A498 = assay: Growth inhibition of human A498 cells after 48 hrs by SRB assay; conditions: A498, 48 h; for TGI: read-out: pTGI (converted); procedure, shortened: as §1
CAKI-1 = assay: Growth inhibition of human Caki1 cells after 48 hrs by SRB assay; conditions: CAKI-1, 48 h; for TGI: read-out: pTGI (converted); procedure, shortened: as §1
RXF 393 = assay: Growth inhibition of human RXF393 cells after 48 hrs by SRB assay; conditions: RXF 393, 48 h; for TGI: read-out: pTGI (converted); procedure, shortened: as §1
PC-3 = assay: Growth inhibition of human PC3 cells after 48 hrs by SRB assay; conditions: PC-3, 48 h; for TGI: read-out: pTGI (converted); procedure, shortened: as §1
DU-145 = assay: Growth inhibition of human DU145 cells after 48 hrs by SRB assay; conditions: DU-145, 48 h; for TGI: read-out: pTGI (converted); procedure, shortened: as §1
MCF7 = assay: Growth inhibition of human MCF7 cells after 48 hrs by SRB assay; conditions: MCF7, 48 h; for TGI: read-out: pTGI (converted); procedure, shortened: as §1
[2] = Growth inhibition of human Hs 578T cells after 48 hrs by SRB assay; conditions: for TGI: read-out: pTGI (converted); procedure, shortened: as §1
T47D = assay: Growth inhibition of human T47D cells after 48 hrs by SRB assay; conditions: for TGI: read-out: pTGI (converted); procedure, shortened: as §1

COc1ccc(C2CC(c3cc(OC)c(OC)c(OC)c3)=NN2)cc1 (centres undefined)
GI50 (CCRF-CEM): 6.31 µM
TGI (CCRF-CEM): > 100 µM
GI50 (HL-60(TB)): 2 µM
TGI (HL-60(TB)): 12.6 µM
GI50 (MOLT-4): 5.01 µM
TGI (MOLT-4): 25.1 µM
GI50 [1]: 3.16 µM
TGI [1]: 20 µM
GI50 (SR): 1 µM
TGI (SR): 3.98 µM
GI50 (EKVX): 10 µM
TGI (EKVX): > 100 µM
GI50 (HOP-62): 31.6 µM
TGI (HOP-62): > 100 µM
GI50 (NCI-H322M): 79.4 µM
TGI (NCI-H322M): > 100 µM
GI50 (NCI-H460): 3.16 µM
TGI (NCI-H460): 30.2 µM
GI50 (HCT-116): 3.98 µM
TGI (HCT-116): > 100 µM
GI50 (HCT-15): 3.16 µM
TGI (HCT-15): > 100 µM
GI50 (HT-29): 3.98 µM
TGI (HT-29): > 100 µM
GI50 (KM12): 3.98 µM
TGI (KM12): > 100 µM
GI50 (SW-620): 5.01 µM
TGI (SW-620): > 100 µM
GI50 (SF-268): 20 µM
TGI (SF-268): > 100 µM
GI50 (SF-295): 5.01 µM
TGI (SF-295): > 100 µM
GI50 (SNB-75): 3.98 µM
GI50 (Malme-3M): 25.1 µM
TGI (Malme-3M): > 100 µM
GI50 (M14): 12.6 µM
TGI (M14): > 100 µM
GI50 (MDA-MB-435): 3.16 µM
TGI (MDA-MB-435): 20 µM
GI50 (SK-MEL-28): 39.8 µM
TGI (SK-MEL-28): > 100 µM
GI50 (IGROV-1): 6.31 µM
TGI (IGROV-1): > 100 µM
GI50 (OVCAR-3): 3.98 µM
TGI (OVCAR-3): 50.1 µM
GI50 (OVCAR-4): 12.6 µM
TGI (OVCAR-4): > 100 µM
GI50 (OVCAR-8): 25.1 µM
TGI (OVCAR-8): > 100 µM
GI50 (NCI/ADR-RES): 6.31 µM
TGI (NCI/ADR-RES): > 100 µM
GI50 (786-0): 20 µM
TGI (786-0): > 100 µM
GI50 (A498): 6.31 µM
TGI (A498): 50.1 µM
GI50 (CAKI-1): 7.94 µM
TGI (CAKI-1): 63.1 µM
GI50 (RXF 393): 10 µM
TGI (RXF 393): > 100 µM
GI50 (PC-3): 6.31 µM
TGI (PC-3): > 100 µM
GI50 (DU-145): 31.6 µM
TGI (DU-145): > 100 µM
GI50 (MCF7): 2.51 µM
TGI (MCF7): 25.1 µM
GI50 [2]: 15.8 µM
TGI [2]: > 100 µM
GI50 (T47D): 3.98 µM
TGI (T47D): > 100 µM

COc1ccc(/C=C\c2cc(OC)c(OC)c(OC)c2)cc1O [COMBRETASTATIN A4]
GI50 (CCRF-CEM): 0.1 µM
TGI (CCRF-CEM): 5.01 µM
GI50 (HL-60(TB)): 0.0316 µM
TGI (HL-60(TB)): 0.0631 µM
GI50 (MOLT-4): 0.1 µM
TGI (MOLT-4): 3.98 µM
GI50 [1]: 0.158 µM
TGI [1]: 6.31 µM
GI50 (SR): 0.126 µM
TGI (SR): 79.4 µM
GI50 (EKVX): 0.398 µM
TGI (EKVX): 79.4 µM
GI50 (HOP-62): 0.2 µM
TGI (HOP-62): 2.51 µM
GI50 (NCI-H322M): 0.0794 µM
TGI (NCI-H322M): 79.4 µM
GI50 (NCI-H460): 0.0316 µM
TGI (NCI-H460): 63.1 µM
GI50 (HCT-116): 0.0316 µM
TGI (HCT-116): 0.2 µM
GI50 (HCT-15): 0.0316 µM
TGI (HCT-15): 10 µM
GI50 (HT-29): 0.631 µM
TGI (HT-29): 6.31 µM
GI50 (KM12): 0.0501 µM
TGI (KM12): 0.794 µM
GI50 (SW-620): 0.0316 µM
TGI (SW-620): 79.4 µM
GI50 (SF-268): 0.126 µM
TGI (SF-268): 50.1 µM
GI50 (SF-295): 0.0631 µM
TGI (SF-295): 1.26 µM
GI50 (SNB-75): 0.794 µM
TGI (SNB-75; read-out: pTGI (converted)): 25.1 µM
GI50 (Malme-3M): 0.501 µM
TGI (Malme-3M): 79.4 µM
GI50 (M14): 0.158 µM
TGI (M14): 0.251 µM
GI50 (MDA-MB-435): 0.0316 µM
TGI (MDA-MB-435): 0.0794 µM
GI50 (SK-MEL-28): 3.16 µM
TGI (SK-MEL-28): 50.1 µM
GI50 (IGROV-1): 0.0631 µM
TGI (IGROV-1): 63.1 µM
GI50 (OVCAR-3): 0.0398 µM
TGI (OVCAR-3): 0.158 µM
GI50 (OVCAR-4): 0.251 µM
TGI (OVCAR-4): 79.4 µM
GI50 (OVCAR-8): 0.0398 µM
TGI (OVCAR-8): 39.8 µM
GI50 (NCI/ADR-RES): 0.0631 µM
TGI (NCI/ADR-RES): 0.398 µM
GI50 (786-0): 0.0199 µM
TGI (786-0): 25.1 µM
GI50 (A498): 0.0501 µM
TGI (A498): 0.794 µM
GI50 (CAKI-1): 0.0398 µM
TGI (CAKI-1): 15.8 µM
GI50 (RXF 393): 1 µM
TGI (RXF 393): 79.4 µM
GI50 (PC-3): 0.0398 µM
TGI (PC-3): > 100 µM
GI50 (DU-145): 0.01 µM
TGI (DU-145): > 100 µM
GI50 (MCF7): 0.0398 µM
TGI (MCF7): 79.4 µM
GI50 [2]: 0.158 µM
TGI [2]: 7.94 µM
GI50 (T47D): 50.1 µM
TGI (T47D): > 100 µM
